Broadly, the pKi is the negative decadic logarithm of the Ki, by convention in mol/L. A lower pKi goes with a high Ki. The term pIC50 denotes −log10 of the IC50, conventionally taken in molar units.

The values that follow come from ChEMBL document CHEMBL1138144 (J Med Chem, 2006).

pIC50, pKi: −log10 of the molar value. A value given as a limit tells only on which side of the number the result lay.

In test [1] the target is T1, Sodium-dependent dopamine transporter (Homo sapiens, UniProt Q01959). The experiment in a line: Displacement of [125I]RTI-55 from human DAT expressed in HEK293 cells. In kind it is cell-based. Summed up: (§1)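 Membranes from HEK293 cells expressing hDAT or hSERT, grown to 80% confluence, lysed in 2 mM HEPES/1 mM EDTA, spun and resuspended in 0.32 M sucrose. About 10–15 µg protein preincubated 10 min with compound in Krebs-HEPES pH 7.4 (0.1% DMSO final). Filtered on GF/C. Non-specific binding: 5 µM mazindol (DAT) or 5 µM imipramine (SERT). Duplicates, 2–3 experiments, IC50 converted to Ki by Cheng-Prusoff.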
T1 sequence (Q01959 whole entry): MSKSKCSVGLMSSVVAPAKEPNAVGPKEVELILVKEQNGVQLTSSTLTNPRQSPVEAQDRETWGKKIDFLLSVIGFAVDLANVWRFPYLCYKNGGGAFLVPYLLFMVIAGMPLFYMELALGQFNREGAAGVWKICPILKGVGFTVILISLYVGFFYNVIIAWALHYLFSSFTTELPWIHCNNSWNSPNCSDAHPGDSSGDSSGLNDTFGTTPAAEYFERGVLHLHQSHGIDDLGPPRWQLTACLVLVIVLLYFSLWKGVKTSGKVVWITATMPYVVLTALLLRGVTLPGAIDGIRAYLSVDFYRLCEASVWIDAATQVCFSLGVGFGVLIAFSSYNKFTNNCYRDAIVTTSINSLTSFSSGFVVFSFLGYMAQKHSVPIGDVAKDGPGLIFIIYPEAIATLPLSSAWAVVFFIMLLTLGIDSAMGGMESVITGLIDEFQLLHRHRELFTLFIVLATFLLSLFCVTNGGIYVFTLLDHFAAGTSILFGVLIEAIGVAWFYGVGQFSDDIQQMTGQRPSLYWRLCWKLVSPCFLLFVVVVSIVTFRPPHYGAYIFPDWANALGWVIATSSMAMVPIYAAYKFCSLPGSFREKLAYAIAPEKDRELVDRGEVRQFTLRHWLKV

For test [2], the target named is T1, Sodium-dependent dopamine transporter. Put plainly: Inhibition of [3H] dopamine uptake into human DAT expressed in HEK293 cells. In kind it is functional, cell-based. In outline: (§2)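 Confluent HEK293 cells expressing hDAT or hSERT, scraped into Krebs-HEPES. Preincubated 10 min at 25°C with compound (0.1% DMSO final). Uptake started with [3H]dopamine or [3H]serotonin (20 nM final) and stopped after 10 min by filtration on PEI-soaked GF/C filters. Non-specific uptake: 5 µM mazindol (DAT) or 5 µM imipramine (SERT). IC50 from triplicate 6-concentration curves, 2–3 independent determinations.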

Test [3] deals with T2, Sodium-dependent serotonin transporter (Homo sapiens, UniProt P31645). The experiment in a line: Displacement of [125I]RTI-55 from human SERT expressed in HEK293 cells. In kind it is cell-based. In outline: as §1
T2 sequence (P31645 whole entry): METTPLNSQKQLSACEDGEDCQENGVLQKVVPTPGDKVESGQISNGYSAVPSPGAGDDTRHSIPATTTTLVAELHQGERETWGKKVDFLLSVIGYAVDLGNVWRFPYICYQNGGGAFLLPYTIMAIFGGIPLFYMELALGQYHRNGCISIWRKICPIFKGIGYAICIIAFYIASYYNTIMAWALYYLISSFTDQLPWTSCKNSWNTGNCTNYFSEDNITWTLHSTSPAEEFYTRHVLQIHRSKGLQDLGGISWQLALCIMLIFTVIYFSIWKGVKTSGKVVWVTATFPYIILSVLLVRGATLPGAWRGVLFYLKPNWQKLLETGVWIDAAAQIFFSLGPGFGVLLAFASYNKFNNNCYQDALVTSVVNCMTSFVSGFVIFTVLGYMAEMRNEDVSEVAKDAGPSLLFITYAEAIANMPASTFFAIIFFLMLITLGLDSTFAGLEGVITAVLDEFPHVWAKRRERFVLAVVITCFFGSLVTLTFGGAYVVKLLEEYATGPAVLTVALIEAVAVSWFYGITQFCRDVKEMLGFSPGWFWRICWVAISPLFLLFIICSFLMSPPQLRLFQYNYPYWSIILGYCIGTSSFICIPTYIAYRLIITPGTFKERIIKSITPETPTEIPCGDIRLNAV
In general terms: Displacement assays read how much labelled ligand stays bound in the presence of the test substance.

Test [4] concerns the target T2, Sodium-dependent serotonin transporter. Put plainly: Inhibition of [3H] serotonin uptake into human SERT expressed in HEK293 cells. In kind it is functional, cell-based. In outline:
as §2

The target in test [5] is T3, Sodium-dependent noradrenaline transporter (Homo sapiens, UniProt P23975). The experiment in a line: Displacement of [125I]RTI-55 from human NET expressed in HEK293 cells. In kind it is cell-based.
T3 sequence (P23975 whole entry): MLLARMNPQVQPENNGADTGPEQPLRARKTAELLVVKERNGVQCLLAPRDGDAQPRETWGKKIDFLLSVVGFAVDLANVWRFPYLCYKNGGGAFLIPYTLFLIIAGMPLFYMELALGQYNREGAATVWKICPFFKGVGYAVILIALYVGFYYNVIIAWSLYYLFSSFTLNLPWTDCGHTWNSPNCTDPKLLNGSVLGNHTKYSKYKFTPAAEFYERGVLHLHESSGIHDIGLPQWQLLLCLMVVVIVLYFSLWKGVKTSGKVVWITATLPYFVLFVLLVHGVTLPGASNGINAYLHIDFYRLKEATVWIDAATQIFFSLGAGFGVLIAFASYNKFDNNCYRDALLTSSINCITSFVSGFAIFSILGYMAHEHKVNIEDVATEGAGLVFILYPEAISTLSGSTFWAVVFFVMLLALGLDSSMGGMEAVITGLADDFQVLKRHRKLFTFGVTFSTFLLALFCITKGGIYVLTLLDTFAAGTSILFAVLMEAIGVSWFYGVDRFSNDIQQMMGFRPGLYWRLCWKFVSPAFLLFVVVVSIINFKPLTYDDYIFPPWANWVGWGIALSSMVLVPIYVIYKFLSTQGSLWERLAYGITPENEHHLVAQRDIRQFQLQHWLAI
Test [6] deals with T3, Sodium-dependent noradrenaline transporter. Put plainly: Inhibition of [3H] norepinephrine uptake into human NET expressed in HEK293 cells. In kind it is functional, cell-based.
Test [7] has as its target T4, 5-hydroxytryptamine receptor 1A (Homo sapiens, UniProt P08908).
T4 sequence (P08908 whole entry): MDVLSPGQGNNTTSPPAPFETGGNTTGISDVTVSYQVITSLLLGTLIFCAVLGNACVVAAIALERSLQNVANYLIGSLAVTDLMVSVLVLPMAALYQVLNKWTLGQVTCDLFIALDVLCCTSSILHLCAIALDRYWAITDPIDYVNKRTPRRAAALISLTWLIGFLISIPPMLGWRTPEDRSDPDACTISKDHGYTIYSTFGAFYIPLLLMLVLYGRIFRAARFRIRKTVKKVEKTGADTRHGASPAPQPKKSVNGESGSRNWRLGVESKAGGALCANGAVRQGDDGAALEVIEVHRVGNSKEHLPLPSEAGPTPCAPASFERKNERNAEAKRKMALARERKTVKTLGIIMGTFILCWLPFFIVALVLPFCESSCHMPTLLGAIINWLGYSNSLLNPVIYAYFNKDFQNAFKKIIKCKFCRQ
The experiment in a line: Inhibitory activity against 5HT1A.

Test [8] concerns the target 5-hydroxytryptamine receptor 1B (Homo sapiens, UniProt P28222). The experiment in a line: Inhibitory activity against 5HT1B.
Test [9] deals with T5, 5-hydroxytryptamine receptor 2C (Homo sapiens, UniProt P28335).
T5 sequence (P28335 whole entry): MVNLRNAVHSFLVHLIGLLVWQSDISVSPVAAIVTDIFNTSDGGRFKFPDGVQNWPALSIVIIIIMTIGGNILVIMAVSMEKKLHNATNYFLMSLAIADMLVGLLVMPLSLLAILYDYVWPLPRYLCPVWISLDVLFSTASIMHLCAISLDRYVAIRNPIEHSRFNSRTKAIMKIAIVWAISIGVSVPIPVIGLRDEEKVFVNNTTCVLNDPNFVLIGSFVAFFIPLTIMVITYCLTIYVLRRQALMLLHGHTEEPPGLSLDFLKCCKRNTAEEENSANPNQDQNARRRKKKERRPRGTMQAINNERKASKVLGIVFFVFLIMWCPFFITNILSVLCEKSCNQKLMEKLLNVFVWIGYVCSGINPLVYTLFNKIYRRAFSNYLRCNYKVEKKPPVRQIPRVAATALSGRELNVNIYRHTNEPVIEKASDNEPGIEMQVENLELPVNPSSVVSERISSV
The experiment in a line: Inhibitory activity against 5HT1C.

The target of a further test is D(1A) dopamine receptor (Homo sapiens, UniProt P21728). The experiment in a line: Inhibitory activity against dopamine D1.
Chain of D(1A) dopamine receptor (P21728 whole entry): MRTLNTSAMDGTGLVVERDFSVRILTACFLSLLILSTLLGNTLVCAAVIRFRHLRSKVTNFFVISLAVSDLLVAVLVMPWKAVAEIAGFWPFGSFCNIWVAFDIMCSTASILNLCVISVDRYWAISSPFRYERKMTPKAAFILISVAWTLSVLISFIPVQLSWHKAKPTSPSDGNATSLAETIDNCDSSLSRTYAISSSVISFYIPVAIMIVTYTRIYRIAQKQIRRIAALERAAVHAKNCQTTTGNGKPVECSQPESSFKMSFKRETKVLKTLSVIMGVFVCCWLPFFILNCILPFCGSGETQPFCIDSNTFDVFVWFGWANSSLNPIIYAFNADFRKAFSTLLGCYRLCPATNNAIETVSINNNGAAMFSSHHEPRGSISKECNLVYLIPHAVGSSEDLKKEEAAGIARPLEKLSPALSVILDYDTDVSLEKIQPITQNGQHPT
For another test, the target named is D(2) dopamine receptor (Homo sapiens, UniProt P14416). Put plainly: Inhibitory activity against dopamine D2.
Chain of D(2) dopamine receptor (P14416 whole entry): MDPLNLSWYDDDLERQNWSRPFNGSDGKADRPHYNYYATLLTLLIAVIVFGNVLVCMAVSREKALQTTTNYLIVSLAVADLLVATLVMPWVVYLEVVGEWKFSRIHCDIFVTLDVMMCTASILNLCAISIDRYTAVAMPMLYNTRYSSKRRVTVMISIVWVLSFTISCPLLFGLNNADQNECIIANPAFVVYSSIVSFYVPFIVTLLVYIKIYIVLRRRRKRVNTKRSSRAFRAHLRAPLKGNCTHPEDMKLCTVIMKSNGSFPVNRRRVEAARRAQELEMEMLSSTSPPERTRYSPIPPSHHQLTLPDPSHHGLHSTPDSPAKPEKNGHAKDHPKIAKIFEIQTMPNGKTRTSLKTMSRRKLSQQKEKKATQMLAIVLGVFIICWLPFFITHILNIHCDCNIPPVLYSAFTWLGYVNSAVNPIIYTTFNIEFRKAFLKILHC
A further test deals with D(3) dopamine receptor (Homo sapiens, UniProt P35462). The experiment in a line: Inhibitory activity against dopamine D3.
Chain of D(3) dopamine receptor (P35462 whole entry): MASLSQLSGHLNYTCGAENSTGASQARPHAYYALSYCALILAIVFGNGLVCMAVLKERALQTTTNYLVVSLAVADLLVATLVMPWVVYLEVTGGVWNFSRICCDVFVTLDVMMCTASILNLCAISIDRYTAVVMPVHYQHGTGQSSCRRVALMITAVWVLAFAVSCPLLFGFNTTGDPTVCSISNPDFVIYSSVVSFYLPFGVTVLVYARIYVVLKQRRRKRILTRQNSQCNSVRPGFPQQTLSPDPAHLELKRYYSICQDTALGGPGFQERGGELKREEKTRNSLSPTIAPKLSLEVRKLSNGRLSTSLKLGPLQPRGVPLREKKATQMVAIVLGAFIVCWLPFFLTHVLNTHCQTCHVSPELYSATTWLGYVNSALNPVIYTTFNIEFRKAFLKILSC

Chain of 5-hydroxytryptamine receptor 1B (P28222 whole entry): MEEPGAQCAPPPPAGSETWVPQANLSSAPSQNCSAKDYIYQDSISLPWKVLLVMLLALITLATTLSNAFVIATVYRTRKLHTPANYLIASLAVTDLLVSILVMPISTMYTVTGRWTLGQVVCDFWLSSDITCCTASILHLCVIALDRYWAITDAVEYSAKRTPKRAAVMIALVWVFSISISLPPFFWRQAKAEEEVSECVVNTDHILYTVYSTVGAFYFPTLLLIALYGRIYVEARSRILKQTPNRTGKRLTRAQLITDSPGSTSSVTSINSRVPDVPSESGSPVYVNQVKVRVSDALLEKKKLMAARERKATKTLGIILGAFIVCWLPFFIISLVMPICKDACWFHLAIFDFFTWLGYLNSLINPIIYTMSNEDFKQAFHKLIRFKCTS

As for `CCCC(C(=O)c1ccc(Br)cc1)N1CCCC1` (configuration not stated), the pKi in test [1] was 7.29; in [3], 6.08; in test [5] it was 6.41. The pIC50 was 7.40 in test [2]; 5.98 in test [4]; 7.08 in test [6]; under 5.00 in test [7]; under 5.00 in [8]; under 5.00 in test [9]. In addition, the pIC50 at D(1A) dopamine receptor, on D(2) dopamine receptor and against D(3) dopamine receptor was under 5.00 in each case.
